# From ChEMBL document CHEMBL2331200, “Synthesis and bioevaluation of [(18)F]4-fluoro-m-hydroxyphenethylguanidine ([(18)F]4F-MHPG): a novel radiotracer for quantitative PET studies of cardiac sympathetic innervation” (Bioorg Med Chem Lett, 2013)
# Columns and labels:
# [1] = Biodistribution in iv dosed rhesus monkey liver; assay type: ADME, organism-based, Macaca mulatta; settings: in vivo
# Method in brief: (§1)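 Dynamic PET imaging of a single nonhuman primate after injection of the 18F tracer. Regional heart, liver and lung activity was read from the images. Heart-to-blood activity ratios were taken at 80–90 min post-injection.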
# [2] = Biodistribution in iv dosed rhesus monkey heart; assay type: ADME, organism-based, Macaca mulatta; settings: in vivo; method in brief: as §1
# [3] = Biodistribution in iv dosed rhesus monkey lungs; assay type: ADME, organism-based, Macaca mulatta, Lung; settings: in vivo; method in brief: as §1
# [4] = Biodistribution in iv dosed rhesus monkey left ventricle; assay type: ADME, organism-based, Macaca mulatta, Heart left ventricle; settings: in vivo; method in brief: as §1
# Heart = assay: Drug uptake in rat heart assessed as neuronal uptake rate per gram of wet weight after 10 mins constant infusion measured up to 140 mins; assay type: ADME, tissue-based; settings: ex_vivo
# Method in brief: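 Isolated working rat heart with uptake-2 blocked by 54 μM corticosterone in the perfusion buffer. Radiotracer was infused for 10 min at constant perfusate concentration to give the neuronal uptake rate Kup (ml/min/g wet).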
Drug uptake [2],Drug uptake [3],Drug uptake [4],SMILES,Drug uptake [1],Drug uptake (Heart)
–,–,–,C[C@H](N[11CH3])[C@H](O)c1cccc(O)c1,Active,–
Active,Not Active,Active,N=C(N)NCCc1ccc([18F])c(O)c1,Active,–
–,–,–,N=C(N)NCc1ccc([18F])cc1,–,1.2 mL/min/g
–,–,–,N=C(N)NCc1cccc([123I])c1 [IOBENGUANE I 123],Active,–
